Rpn11 inh = Rpn11 (PSMD14) deubiquitinase inhibitors, primary screen, biochemical, fluorescence polarization, uHTS | 360,000 compounds, 0.59% hits | human 26S proteasome, Ub4-pepOG fluorescence polarization; 20S core pre-blocked with epoxomicin | inhibition, % at 20 µM;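 active = inhibition at 20 µM, scaled to each plate's controls, above about 33%, limit read from the data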
HNF4A DNA FP = change in binding of human HNF4A to DNA, primary screen, biochemical, fluorescence polarization, FITC-DNA; Hepatocyte nuclear factor 4-alpha (Homo sapiens), P41235; 1 h; activity change, % at 10 µM; 360,000 compounds, 0.3% hits; AID 1224865, 2016; in the data active = activity change above about 30%, passing the limit was not always enough
Target sequence (P41235 whole entry, looked up): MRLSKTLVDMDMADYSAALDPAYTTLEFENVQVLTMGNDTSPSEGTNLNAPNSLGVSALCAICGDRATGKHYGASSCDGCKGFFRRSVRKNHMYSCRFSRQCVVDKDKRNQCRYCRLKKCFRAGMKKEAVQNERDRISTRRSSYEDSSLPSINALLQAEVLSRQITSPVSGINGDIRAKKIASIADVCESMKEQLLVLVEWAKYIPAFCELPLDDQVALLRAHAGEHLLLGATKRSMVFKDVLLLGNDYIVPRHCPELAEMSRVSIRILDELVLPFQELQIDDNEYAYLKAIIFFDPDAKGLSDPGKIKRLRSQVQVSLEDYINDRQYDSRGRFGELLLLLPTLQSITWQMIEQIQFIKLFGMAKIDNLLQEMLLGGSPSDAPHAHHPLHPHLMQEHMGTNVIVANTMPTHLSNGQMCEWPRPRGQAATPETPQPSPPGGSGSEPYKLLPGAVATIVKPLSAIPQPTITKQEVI
TPT1 inhibitor = Candida albicans TPT1 enzyme inhibitors, primary screen, biochemical, fluorescence polarization; AID 1962, 2009; 300,000 compounds, 0.81% hits; recombinant caTPT1, FP RNA substrate dephosphorylation; tRNA 2'-phosphotransferase TPT1 (Candida albicans SC5314); inhibition, % at 5 µM;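 active = inhibition above the mean of all tested compounds plus 3 SD, set per screening campaign, cut at about 24% in these data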;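 also: plate controls were DMSO alone for no effect and ferristatin control at 100 nM for full effect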
NadD block = inhibitors of S. aureus NadD, primary screen, biochemical, colorimetric, uHTS; 360,000 compounds, 0.78% hits; purified NadD enzyme, colorimetric absorbance read-out; AID 602399, 2012; inhibition, % at 20 µM; in the data active = inhibition above about 26%
PP1 inh = PP1-alpha phosphatase inhibitors, primary screen, counter-screen for PP5 inhibitor project, biochemical, fluorescence, OMFP substrate, single point. Serine/threonine-protein phosphatase PP1-alpha catalytic subunit (Homo sapiens), P62136. purified PP1alpha. inhibition, % at 6.7 µM. 320,000 compounds, 0.9% hits. AID 2235, 2010;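 active = inhibition above the mean inhibition of all tested compounds plus 3 SD, computed separately for each screening campaign, cut at about 15% in these data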
CSN deneddyl inh = inhibitors of CSN-mediated cullin deneddylation, primary screen, biochemical, fluorescence polarization, uHTS; COP9 signalosome complex subunit 5 (Homo sapiens), Q92905; Purified CSN, SCF-Nedd8-OG deneddylation; inhibition, % at 12.5 µM; 360,000 compounds, 0.38% hits; AID 651999, 2013;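 active = pattern-corrected inhibition above about 35%, with an unprinted fluorescence ratio check between 0.5 and 1.5, limit read from the data, passing the limit was not always enough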;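 also: 0% = enzyme with substrate and 100% = substrate without enzyme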
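Schedule: reaction 90 min, room temperature / Assay system: HEK293T-derived human Csn5 enzyme / Input: Csn5 at 0.24 nM final / Measure: inhibition of Csn5 cleavage, % / Control set: substrate-only high control, full reaction low control / Technique: fluorescence polarization of the substrate / Buffer or medium: Tris/NaCl/DTT buffer, pH 7.5 / Reagent: SCFSkp2-Nedd8OG substrate at 10 nM final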
caTPT1 confirm = Candida albicans TPT1 inhibitors, confirmation, biochemical, fluorescence polarization, triplicate; shares compounds with TPT1 inhibitor; recombinant caTPT1, RNase T1 coupled; inhibition, % at 5 µM; 2,400 compounds, 74% hits; AID 2149, 2009;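 active = inhibition above the primary screen limit, the mean inhibition of all tested compounds plus 3 SD, cut at about 25% in these data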
RNase T1 inh = RNase T1 inhibitors, counter-screen for TPT1 inhibitor project, biochemical, fluorescence polarization. RNase T1 cleavage, 1536-well. inhibition, % at 5 µM. AID 2153, 2009. shares compounds with TPT1 inhibitor. 2,400 compounds, 83% hits;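 active = inhibition above the solvent-only control well mean plus 3 SD, limit set per screening run, cut at about 23% in these data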;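 also: plate controls were DMSO wells with enzyme for no effect and wells without RNase T1 for full effect; inhibitors block cleavage so intact labeled substrate keeps polarization high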
Target sequence (P00651 whole entry, looked up): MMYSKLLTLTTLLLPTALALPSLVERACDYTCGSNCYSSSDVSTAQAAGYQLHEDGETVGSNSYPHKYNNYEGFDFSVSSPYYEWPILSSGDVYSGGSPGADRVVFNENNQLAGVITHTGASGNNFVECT
PP1 inh confirm = PP1 phosphatase inhibitors, confirmation, biochemical, fluorescence, OMFP substrate, triplicate. shares compounds with PP1 inh. inhibition, % at 6.7 µM. 1,900 compounds, 52% hits. purified PP1alpha;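 active = mean PP1 inhibition above a set limit taken from the earlier primary screen, cut at about 15% in these data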
PP5 counter = PP5 phosphatase inhibition by PP1 hits, confirmation, counter-screen for PP1 inhibitor project, biochemical, fluorescence, triplicate; shares compounds with PP1 inh; 1,900 compounds, 4% hits; purified PP5c, OMFP fluorescence; inhibition, % at 6.7 µM; AID 2360, 2010;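 active = mean PP5 inhibition over triplicate wells above about 9.5% taken from the earlier PP1 screen, limit read from the data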
Rpn11 inh conf = Rpn11 (PSMD14) deubiquitinase inhibitors, confirmation, biochemical, fluorescence polarization, single concentration; shares compounds with Rpn11 inh; purified human 26S proteasome, Ub4-pepOG fluorescence polarization; proteasome pretreated with epoxomicin; inhibition, % at 20 µM; 1,900 compounds, 29% hits; AID 602318, 2012
MMP-2 counter = MMP-2 enzyme inhibition, confirmation, counter-screen for RPN11 inhibitor project, biochemical, fluorescence, single concentration; recombinant MMP-2, FRET peptide cleavage fluorescence; AID 602330, 2012; 1,900 compounds, 4% hits; shares compounds with Rpn11 inh; inhibition, % at 20 µM;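 also: human MMP-2 activated beforehand with APMA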
Thrombin inh = bovine thrombin protease inhibition, confirmation, counter-screen for Rpn11 inhibitor project, biochemical, fluorescence polarization, single concentration | shares compounds with Rpn11 inh | inhibition, % at 20 µM | bovine thrombin cleavage of Ub4-pepOG | 1,900 compounds, 13% hits;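 active = mean inhibition at least 40% at 20 µM, or signal 3 deviations below plate average, so some actives read negative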;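 also: plate controls were thrombin with DMSO for no effect and buffer wells lacking thrombin for full effect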
An asterisk follows results filed as active; . = not tested or not shown. Rows were chosen to be rich in hits. Some 2.7% of all compounds tested hit in one or more screens of this group. Rule as the data show it, unless noted: active = inhibition above about 40%; inactive = the rest.

SMILES	Rpn11 inh	HNF4A DNA FP	TPT1 inhibitor	NadD block	PP1 inh	CSN deneddyl inh	caTPT1 confirm	RNase T1 inh	Rpn11 inh conf	MMP-2 counter	Thrombin inh	others
COc1cc(/C=C2/C(=O)N(c3cccc(Br)c3)N=C2C)cc(OC)c1O	78.2*	5.6	69.9*	11.3	3.8	30.0	86.4*	90.6*	80.2*	7.6	59.9*
CCN(CC)S(=O)(=O)c1cc(NC(=O)COC(=O)C2CCC2)ccc1C	-0.7	1.3	.	0.3	-1.4	5.5	.	.	.	.	.
CN1CCc2nc(NC(=O)c3cccc(OC(F)F)c3)sc2C1	50.7*	48.5*	60.1*	6.9	-10.0	13.1	25.8*	32.9*	-8.5	-5.7	-1.6
O=C(O)COc1ccccc1/C=C1\SC(=S)N(NC(=O)c2ccccc2O)C1=O	40.7*	8.4	30.8*	0.4	-9.8	15.6	30.8*	39.8*	58.4*	-9.0	53.8*
Cc1sc2nc(CSC(C)C(=O)Nc3ccc(C#N)cc3)[nH]c(=O)c2c1C (centres undefined)	45.5*	20.0	28.7*	7.6	4.7	7.1	37.6*	49.3*	32.2	-11.3	29.2
Cc1ccc(C)c(C(=O)OCC(=O)N(C)c2ccccc2)c1	0.8	1.8	-1.0	0.4	-0.1	-3.4	.	.	.	.	.
O=C(N/N=C/c1sc(=O)n(-c2ccccc2)c1Cl)c1ccncc1	57.0*	20.5	32.3*	-0.1	-0.5	13.6	69.2*	81.2*	24.9	-26.3	12.0
Cc1sc2nc(CSCC(=O)Nc3ccccc3C#N)[nH]c(=O)c2c1C	49.2*	13.9	36.9*	3.1	-1.9	3.5	47.1*	60.8*	45.8*	-12.3	29.9
O=C(NN1C(=O)/C(=C\c2ccc(O)c([N+](=O)[O-])c2)SC1=S)c1ccccc1Cl	52.5*	28.2	48.8*	-4.6	15.7*	23.0	53.0*	63.0*	69.7*	11.4	52.8*
Oc1ccc(/C=N/Nc2ccnc3cc(Cl)ccc23)c(O)c1O	41.0*	5.9	32.9*	59.4*	13.2	13.7	13.7	20.3	10.1	9.7	2.6
CC(=O)NCCC(=O)Nc1cc(S(=O)(=O)N2CCOCC2)ccc1N1CCCC1	-2.0	-0.3	-3.4	-1.6	-0.8	-2.8	.	.	.	.	.
O=C(Nc1nnc(C2=COCCO2)o1)c1cccc([N+](=O)[O-])c1	5.1	2.7	0.2	0.4	-4.6	0.8	.	.	.	.	.
COc1ccc(C(CNC(=O)c2c(C)nn(Cc3ccc(C)cc3)c2Cl)N2CCOCC2)cc1 (centres undefined)	-2.6	1.2	.	-2.9	-1.3	-2.8	.	.	.	.	.
NC(=O)c1ccc(NC(=O)COC(=O)/C=C/c2cn(-c3ccccc3)nc2-c2cccnc2)cc1	50.4*	36.3	46.8*	25.5	23.4*	14.7	51.6*	65.7*	37.9	-12.4	18.0	PP1 inh confirm=19.0*;PP5 counter=-1.3
COc1ccccc1C(=O)NNC(=O)CN(C)S(=O)(=O)c1ccc(Cl)cc1	-0.8	0.7	.	2.0	.	-3.6	.	.	.	.	.
CCOC1=C/C(=C/c2c(N)n3nc(S(=O)(=O)CC)sc3nc2=O)C=CC1=O	73.7*	21.6	28.0*	-3.1	-4.5	33.1	56.3*	58.6*	65.0*	-8.4	46.2*
O=C(N/N=C/c1c(O)ccc2ccccc12)c1[nH]ncc1Br	80.2*	22.9	31.8*	5.2	0.9	29.1	63.9*	63.1*	66.7*	-18.9	22.7
COC(=O)c1cc2c(n1S(=O)(=O)c1ccc(C)cc1)C(=O)C(=O)c1[nH]cc(C(=O)OCc3ccccc3)c1-2	-10.8	3.8	.	23.6	.	1.1	.	.	.	.	.
COC/C=C/C1=CC2=CC(=O)C(C)(OC(=O)c3cnc4ccccc4n3)C(=O)C2=CN1CCCCO (centres undefined)	-10.9	2.4	-6.0	1.3	2.8	0.9	.	.	.	.	.
COc1ccc2c(/C=C/c3cc[n+](C)cc3)c[nH]c2c1	52.1*	36.0*	43.0*	2.9	-0.4	24.6	46.6*	59.4*	67.9*	-38.4	71.8*
CN1/C(=C/C=C(/C#N)C(N)=O)C(C)(C)c2ccccc21	43.2*	36.4*	86.9*	3.3	-6.8	18.2	68.1*	82.2*	34.9	-34.5	26.8
COc1ccc(CC(N)c2csc(Nc3nncc4ccccc34)n2)cc1 (centres undefined)	4.7	8.7	.	9.8	.	6.6	.	.	.	.	.
CCOC(=O)c1c(NC(=O)c2ccco2)n(C2CCCCC2)c2nc3ccccc3nc12	44.8*	16.0	31.0*	7.3	1.4	9.9	27.5*	38.9*	28.2	10.0	21.1
